Source: ChEMBL document CHEMBL1151702, “Using an aryl phenanthroimidazole moiety as a conjugated flexible intercalator to improve the hybridization efficiency of a triplex-forming oligonucleotide” (Bioorg Med Chem, 2008)

What was measured:
Assay type in all cases: nucleic-acid assay
Nucleic Acid [1] = assay: Binding affinity to synthetic double stranded DNA D4 at 1.5 uM at pH 6.0 by thermal denaturation study
Procedure, shortened: (§1)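 Parallel triplex melting: target duplex assembled from strands at 1.0 µM each, TFO third strand added at 1.5 µM. Buffer 20 mM sodium cacodylate, 100 mM NaCl, 10 mM MgCl₂, at the pH of the line. Samples heated to 80 °C for 5 min, cooled to 5 °C and held 30 min. Absorbance read at 260 nm while heating at 1.0 °C/min; Tm taken as the first-derivative maximum.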

Nucleic Acid [2] = assay: Binding affinity to synthetic double stranded DNA D1 at 1.5 uM at pH 7.2 by thermal denaturation study; procedure, shortened: as §1
Nucleic Acid [3] = assay: Binding affinity to synthetic double stranded DNA D1 at 1.5 uM at pH 6.0 by thermal denaturation study; procedure, shortened: as §1
Nucleic Acid [4] = assay: Binding affinity to synthetic double stranded DNA D2 at 1.5 uM at pH 6.0 by thermal denaturation study; procedure, shortened: as §1
Nucleic Acid [5] = assay: Binding affinity to synthetic oligonucleotide ON20 at 1.0 uM at pH 7.0 by thermal denaturation study
Procedure, shortened: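 DNA/RNA antiparallel duplex: each strand at 1.0 µM in 10 mM sodium phosphate, 140 mM NaCl, 1 mM EDTA, pH 7.0. Heated to 80 °C for 5 min, cooled to 5 °C and held 30 min. Absorbance followed at 260 nm during a 1.0 °C/min temperature ramp; Tm is the first-derivative maximum.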

Nucleic Acid [6] = assay: Binding affinity to synthetic oligonucleotide ON18 at 1.0 uM at pH 6.0 by thermal denaturation study
Procedure, shortened: (§2)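 Duplex melting: complementary strands at 1.0 µM each in 20 mM sodium cacodylate, 100 mM NaCl, 10 mM MgCl₂, at the pH of the line. Annealed at 80 °C for 5 min, then cooled to 5 °C and held 30 min. UV absorbance read at 260 nm with heating at 1.0 °C/min; Tm is the maximum of the first-derivative curve.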

Nucleic Acid [7] = assay: Binding affinity to synthetic oligonucleotide ON19 at 1.0 uM at pH 7.2 by thermal denaturation study; procedure, shortened: as §2
Nucleic Acid [8] = assay: Binding affinity to synthetic double stranded DNA D1 at 1.5 uM at pH 5.0 by thermal denaturation study; procedure, shortened: as §1
Nucleic Acid [9] = assay: Binding affinity to synthetic double stranded DNA D3 at 1.5 uM at pH 6.0 by thermal denaturation study; procedure, shortened: as §1
Nucleic Acid [10] = assay: Binding affinity to synthetic oligonucleotide ON19 at 1.0 uM at pH 6.0 by thermal denaturation study; procedure, shortened: as §2

Tm (Nucleic Acid [1]) [°C] | Tm (Nucleic Acid [2]) [°C] | Tm (Nucleic Acid [3]) [°C] | Tm (Nucleic Acid [4]) [°C] | Tm (Nucleic Acid [5]) [°C] | Tm (Nucleic Acid [6]) [°C] | Tm (Nucleic Acid [7]) [°C] | Tm (Nucleic Acid [8]) [°C] | Tm (Nucleic Acid [9]) [°C] | Tm (Nucleic Acid [10]) [°C] | SMILES
< 5 | < 5 | 28 | < 5 | 52 | 19 | 49.5 | 55 | < 5 | 49.5 | Cc1cn([C@H]2C[C@H](OP(=O)(O)OC[C@H]3O[C@@H](n4cc(C)c(=O)[nH]c4=O)C[C@@H]3OP(=O)(O)OC[C@H]3O[C@@H](n4cc(C)c(=O)[nH]c4=O)C[C@@H]3OP(=O)(O)OC[C@H]3O[C@@H](n4ccc(N)nc4=O)C[C@@H]3OP(=O)(O)OC[C@H]3O[C@@H](n4cc(C)c(=O)[nH]c4=O)C[C@@H]3OP(=O)(O)OC[C@H]3O[C@@H](n4cc(C)c(=O)[nH]c4=O)C[C@@H]3OP(=O)(O)OC[C@H]3O[C@@H](n4cc(C)c(=O)[nH]c4=O)C[C@@H]3O[PH](O)(O)OC[C@H]3O[C@@H](n4cc(C)c(=O)[nH]c4=O)C[C@@H]3OP(=O)(O)OC[C@H]3O[C@@H](n4cc(C)c(=O)[nH]c4=O)C[C@@H]3OP(=O)(O)OC[C@H]3O[C@@H](n4cc(C)c(=O)[nH]c4=O)C[C@@H]3O)[C@@H](COP(=O)(O)O[C@H]3C[C@H](n4ccc(N)nc4=O)O[C@@H]3COP(=O)(O)O[C@H]3C[C@H](n4ccc(N)nc4=O)O[C@@H]3COP(=O)(O)O[C@H]3C[C@H](n4ccc(N)nc4=O)O[C@@H]3COP(=O)(O)O[C@H]3C[C@H](n4ccc(N)nc4=O)O[C@@H]3CO)O2)c(=O)[nH]c1=O
25.5 | 18.5 | 40.5 | 16.5 | 49.5 | 21.5 | 46 | 55 | 21 | 46.5 | Cc1cn([C@H]2C[C@H](OP(=O)(O)OC[C@H]3O[C@@H](n4ccc(N)nc4=O)C[C@@H]3OP(=O)(O)OC[C@H]3O[C@@H](n4cc(C)c(=O)[nH]c4=O)C[C@@H]3OP(=O)(O)OC[C@H]3O[C@@H](n4cc(C)c(=O)[nH]c4=O)C[C@@H]3OP(=O)(O)OC[C@H]3O[C@@H](n4cc(C)c(=O)[nH]c4=O)C[C@@H]3O[PH](O)(O)OC[C@H]3O[C@@H](n4cc(C)c(=O)[nH]c4=O)C[C@@H]3OP(=O)(O)OC[C@H]3O[C@@H](n4cc(C)c(=O)[nH]c4=O)C[C@@H]3OP(=O)(O)OC[C@H]3O[C@@H](n4cc(C)c(=O)[nH]c4=O)C[C@@H]3O)[C@@H](COC[C@H](CCOc3ccc(-c4nc5c6ccccc6c6ccccc6c5[nH]4)c4ccccc34)OP(=O)(O)O[C@H]3C[C@H](n4cc(C)c(=O)[nH]c4=O)O[C@@H]3COP(=O)(O)O[C@H]3C[C@H](n4cc(C)c(=O)[nH]c4=O)O[C@@H]3COP(=O)(O)O[C@H]3C[C@H](n4ccc(N)nc4=O)O[C@@H]3COP(=O)(O)O[C@H]3C[C@H](n4ccc(N)nc4=O)O[C@@H]3COP(=O)(O)O[C@H]3C[C@H](n4ccc(N)nc4=O)O[C@@H]3COP(=O)(O)O[C@H]3C[C@H](n4ccc(N)nc4=O)O[C@@H]3CO)O2)c(=O)[nH]c1=O
